Experiment [1] addresses T1, Lysophosphatidic acid receptor 3 (Homo sapiens, UniProt Q9UBY5).
T1 sequence (Q9UBY5 whole entry): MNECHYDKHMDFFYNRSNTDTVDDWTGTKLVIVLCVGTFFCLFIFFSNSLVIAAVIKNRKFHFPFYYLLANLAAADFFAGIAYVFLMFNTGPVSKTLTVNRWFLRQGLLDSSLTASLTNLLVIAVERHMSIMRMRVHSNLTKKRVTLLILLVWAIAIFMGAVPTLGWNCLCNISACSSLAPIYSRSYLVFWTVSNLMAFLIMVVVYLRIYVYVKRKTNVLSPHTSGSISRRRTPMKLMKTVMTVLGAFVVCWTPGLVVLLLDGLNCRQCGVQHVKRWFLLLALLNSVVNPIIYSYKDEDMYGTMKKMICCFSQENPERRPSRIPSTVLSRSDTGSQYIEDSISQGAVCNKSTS
The experiment is described as follows: Binding affinity for Lysophosphatidic acid receptor 3 expressed in RH7777 rat hepatoma cells. Format: cell-based. A digest of the protocol: (§1)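 Fura-2 Ca2+ assay. RH7777 cells stably expressing LPA1, LPA2 or LPA3, or PC-3 cells (endogenous LPA1-3), seeded at 50000 cells/well on poly-D-lysine and grown overnight. Serum-starved in modified Krebs, pH 7.4, for 6-8 h (PC-3: 12 h), then Fura-2 AM loaded for 35 min. Compound added at 15 s; wells read 80-120 s. Transient taken as peak minus baseline 340/380 ratio. Antagonism: LPA 18:1 coapplied; highest concentration 30 μM.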

In experiment [2] the test system is PC-3. As to the kind of experiment: Inhibitory concentration against LPA expressed in PC-3 cells; Weak antagonist. Format: functional, cell-based, Homo sapiens. A digest of the protocol: as §1
In experiment [3] the target is T2, Lysophosphatidic acid receptor 2 (Homo sapiens, UniProt Q9HBW0). As to the kind of experiment: Inhibition of LPA-induced calcium transients in RH7777 rat hepatoma cells expressing LPA2 receptor; No effect. Type of experiment: functional, cell-based. A digest of the protocol: as §1
T2 sequence (Q9HBW0 whole entry): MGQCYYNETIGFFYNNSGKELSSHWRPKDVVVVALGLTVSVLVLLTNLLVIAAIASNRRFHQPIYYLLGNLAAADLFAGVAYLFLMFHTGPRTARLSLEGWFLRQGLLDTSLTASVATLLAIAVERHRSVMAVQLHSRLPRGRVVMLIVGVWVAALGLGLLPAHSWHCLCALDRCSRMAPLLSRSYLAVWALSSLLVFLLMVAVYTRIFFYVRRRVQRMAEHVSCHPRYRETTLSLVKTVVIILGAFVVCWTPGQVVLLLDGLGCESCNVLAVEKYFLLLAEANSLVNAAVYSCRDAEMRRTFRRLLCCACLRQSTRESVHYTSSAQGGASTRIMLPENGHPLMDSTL
A short description of experiment [4]: Percent maximal efficacy in PC-3 cells. Type of experiment: functional, Homo sapiens. A digest of the protocol: (§2)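 PC-3 human prostate cancer cells, which express LPA1-3 endogenously, 50000 cells/well. Serum-starved 12 h in modified Krebs, loaded with Fura-2 AM, read in a FlexStation. Ca2+ transient = 340/380 ratio peak minus baseline. Agonism (Emax as % of maximal LPA 18:1 response) and inhibition of LPA-induced transients were measured.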

The target in experiment [5] is T3, Lysophosphatidic acid receptor 1 (Homo sapiens, UniProt Q92633). As to the kind of experiment: (§3) Inhibition of LPA-induced calcium transients in RH7777 rat hepatoma cells expressing LPA1 receptor; No effect. Format: functional, cell-based. A digest of the protocol:
as §1

For experiment [6], the target named is T2, Lysophosphatidic acid receptor 2. The experiment is described as follows: Inhibition of LPA-induced calcium transients in RH7777 rat hepatoma cells expressing LPA2 receptor. Format: functional, cell-based.
The target of experiment [7] is T1, Lysophosphatidic acid receptor 3. As to the kind of experiment: (§4) Inhibition of LPA-induced calcium transients in RH7777 rat hepatoma cells expressing LPA3 receptor. Type of experiment: functional, cell-based. In outline: as §1
For experiment [8] the target is unchanged. The experiment is described as follows: Inhibition of LPA-induced calcium transients in RH7777 rat hepatoma cells expressing LPA3 receptor; No effect. Type of experiment: functional, cell-based. In outline: as §1
Experiment [9] has as its target T3, Lysophosphatidic acid receptor 1. The experiment is described as §3. Type of experiment: functional, cell-based. The source holds these as a separate data set.
The species named for experiment [10] is Homo sapiens. The experiment is described as follows: Inhibitory concentration of compound (after 5 min of incubation) against LPA human platelets.
The species named for experiment [11] is Homo sapiens. As to the kind of experiment: (§5) Concentration of compound (after 5 min of addition) that induce LPA expressed in human platelets. Type of experiment: functional. In outline:
(§6)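 Washed human platelets, aspirin-treated and isolated with apyrase, at 4 × 10^5/μL in HEPES buffer pH 7.4, stirred at 37 °C. Lipids given as BSA complexes (4:1). Shape change read as the fall in light transmission in an aggregometer. […] Mean ± SD across different donors.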

Experiment [12] addresses T3, Lysophosphatidic acid receptor 1. As to the kind of experiment: (§7) Inhibition of LPA-induced calcium transients in RH7777 rat hepatoma cells expressing LPA1 receptor. Type of experiment: functional, cell-based. In outline: as §1
The target of experiment [13] is T2, Lysophosphatidic acid receptor 2. As to the kind of experiment: Inhibition of LPA-induced calcium transients in RH7777 rat hepatoma cells expressing LPA2 receptor;No effect. Format: functional, cell-based. A digest of the protocol: as §1
Experiment [14] has as its target T3, Lysophosphatidic acid receptor 1. The experiment is described as follows: Binding affinity for Lysophosphatidic acid receptor 1 expressed in RH7777 rat hepatoma cells. Format: cell-based. A digest of the protocol: as §1
For experiment [15], the species on record is Homo sapiens. As to the kind of experiment: Maximal shape change of human platelets induced by the compound. Format: functional. A digest of the protocol: as §6
The target in experiment [16] is T3, Lysophosphatidic acid receptor 1. The experiment is described as follows: Inhibition of LPA-induced calcium transients in RH7777 rat hepatoma cells expressing LPA1 receptor; Not effect. Type of experiment: functional, cell-based. A digest of the protocol:
as §1

Experiment [17] has the same target. As to the kind of experiment: Maximal efficacy in induction of [Ca2+] transients in RH7777 rat hepatoma cells expressing LPA1 receptor. Type of experiment: functional, cell-based. A digest of the protocol: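 Agonist mode in RH7777 cells stably expressing the named LPA receptor, serum-starved 6-8 h, Fura-2 AM loaded. Increasing compound concentrations were added alone and the Ca2+ transient was read as the 340/380 ratio peak minus baseline. Emax = compound maximal response as a percentage of the LPA 18:1 maximal response.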

Experiment [18] deals with T1, Lysophosphatidic acid receptor 3. The description is as §4. Format: functional, cell-based. This is another data set of the same source.
Experiment [19] addresses T3, Lysophosphatidic acid receptor 1. The experiment is described as §7. Type of experiment: functional, cell-based. The source holds these as a separate data set.
Experiment [20] is described as follows: Inhibition of LPA-induced calcium transients in PC-3 cells; No effect. Type of experiment: functional, cell-based, Homo sapiens. In outline: as §1
Experiment [21] is described as follows: Inhibition of LPA expressed in PC-3 cells; No effect. Format: functional, cell-based, Homo sapiens. In outline:
as §1

Experiment [22] in a line: Binding affinity for Lysophosphatidic acid receptor in PC-3 cells. Format: cell-based, Homo sapiens. In outline: as §1
The species named for experiment [23] is Homo sapiens. The experiment is described as §5. Format: functional. The source holds these as a separate data set.
Experiment [24] in a line: Inhibition of LPA-induced calcium transients in PC-3 cells. Conditions: Homo sapiens, PC-3; read-out: IC50; call rule not given here. Format: functional, cell-based, Homo sapiens. In outline: as §2

T3 sequence (Q92633 whole entry): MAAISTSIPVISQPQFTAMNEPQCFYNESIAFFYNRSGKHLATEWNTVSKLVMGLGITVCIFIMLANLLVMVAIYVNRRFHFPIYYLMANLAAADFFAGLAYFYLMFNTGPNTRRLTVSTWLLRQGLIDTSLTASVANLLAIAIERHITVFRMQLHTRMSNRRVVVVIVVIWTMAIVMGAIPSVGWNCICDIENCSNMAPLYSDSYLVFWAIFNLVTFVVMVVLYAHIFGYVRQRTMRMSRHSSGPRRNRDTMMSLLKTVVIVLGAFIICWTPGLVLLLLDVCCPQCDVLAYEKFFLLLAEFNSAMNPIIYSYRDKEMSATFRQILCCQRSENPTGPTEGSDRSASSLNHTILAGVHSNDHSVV

One may read the Ki as a dissociation constant, usually derived from enzyme kinetics or from competition with a known ligand. A low value points to tighter binding. The term IC50 denotes the concentration that gives 50% inhibition. In general, Emax refers to the greatest response seen or fitted, relative to the assay's reference. The term EC50 denotes the concentration needed to bring the measured effect to its halfway point. As for `CCCCCCCCCCCCCCCC(=O)N[C@@H](Cc1ccc(OP(=O)(O)O)cc1)C(=O)O`, in experiment [1], the Ki is 2.33 µM. For the same compound, the IC50 result in [2] is “Partial antagonist”; in experiment [3], “Not Active”; in experiment [7], 5.57 µM; in experiment [9], “Not Active”. This compound also registered an Emax in experiment [4] of 25%. Besides, the EC50 result in experiment [5] is “Not Active”; in [6], ~11 µM; in experiment [8] it was “Not Active”.

For the compound `CCCCCCCCCCCCCCOP(=O)(O)O` [PHOSPHORIC ACID MONOTETRADECYL ESTER], the 50% inhibitory concentration (IC50) in [10] is 0.42 µM; in [12], 2.3 µM; in experiment [13] it was “Not Active”; in experiment [7], 0.422 µM. Further, the Ki in [1] came to 0.211 µM; in experiment [14] it was 1.08 µM. The concentration giving a half-maximal response (EC50) was 0.43 µM in [11], “Not Active” in experiment [3], “Not Active” in [5] and “Not Active” in experiment [8]. The compound further gave an Emax in experiment [15] of 87%.

`CCCCCCCC(=O)OC[C@H](COP(=O)(O)OP(=O)(O)O)OC(=O)CCCCCCC`: the Ki was determined as 0.202 µM in [1] and 4.3 µM in experiment [14]. The figures for the IC50 in experiment [12], in [3] and in [7] were 5.5 µM, “Not Active” and 0.454 µM, respectively. The EC50 entry in experiment [3], in experiment [16] and in experiment [8] was “Not Active” each time.

Turning to `CCCCCCCCCCCCCCCC(=O)N[C@@H](COP(=O)(O)O)C(=O)O`, the Emax in [17] was found to be 100%; in [4] it was 42%. Also, the EC50 result was “Not Active” in experiment [3], 1.6 µM in experiment [18] and 1.85 µM in experiment [19]. Moreover, the half-inhibitory concentration (IC50) result in [3] and in experiment [8] was “Not Active” in each case.

`CCCCCCCCCCCCCCCCCCP(=O)(O)O`: the EC50 result in experiment [20], in [3], in [5] and in experiment [8] was “Not Active” each time. For the same compound, the IC50 result in experiment [21], in experiment [3], in [8] and in experiment [9] was “Not Active” in each case.

Turning to `CC/C=C/CCCCCCCCOP(O)(O)=S`, the IC50 is 0.7 µM in experiment [10]; “Not Active” in [3]; 0.027 µM in [7]; “Not Active” in [9]; 2.97 µM in experiment [24]. Besides, the values for the Ki in experiment [1] and in experiment [22] were 0.014 µM and 1.46 µM, respectively. In addition, the Emax in experiment [4] worked out at 27%; in [15], 73%. In addition, the EC50 result in [5] was “Not Active”; in experiment [6] it was 0.677 µM; in [8] it was “Not Active”; in [23], 1 µM.
